{"source": "PubChem BioAssay AID624104", "about": "(Broad Institute, 2012)", "note": "Calls of active or inactive are those of the source.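 Rule for the calls: active = fitted curve reaches a 35% growth drop -35 below twice the top tested dose; inactive = activity in the wrong direction, or the rest.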"}
{"system": "not listed separately", "test": "mexAB-oprM mutant growth inhibition with EDDHA – PAK mexAB-OprM pump mutant, OD600, dry powder, set 2, dose response (AID 624104)", "conditions": "P. aeruginosa PAK mexAB-oprM, EDDHA, OD600 growth, 28 h; at 100 µM (top of the series)", "procedure,_shortened": "(§1)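 Material: Diluted overnight bacterial culture | Compound dosing: Pin-transferred compound series, final 100 µM down to 15 nM | Times: 28 h at 30 °C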"}
{"smiles": "Clc1ccc(C(c2cccc(Cl)n2)c2nn[nH]n2)cc1", "note": "(configuration not stated)", "activity change, negative = growth inhibition": "11.2% (inactive)"}
{"smiles": "N#CC(c1ccc(C(F)(F)F)c(Cl)n1)c1ccccc1OC(F)(F)F", "note": "(configuration not stated)", "activity change, negative = growth inhibition": "-25.9% (inactive)"}
{"smiles": "CN(C)CCCC(C#N)c1ccc(Cl)cc1", "note": "(configuration not stated)", "activity change, negative = growth inhibition": "-0.114% (inactive)"}
{"smiles": "COCCOCCC(C#N)c1ccc(Cl)cc1", "note": "(configuration not stated)", "activity change, negative = growth inhibition": "-10% (inactive)"}
{"system": "P. aeruginosa PAK mexAB-oprM, EDDHA, OD600 growth, 28 h", "test": "mexAB-oprM mutant growth inhibition with EDDHA – PAK mexAB-OprM pump mutant, OD600, dry powder, set 2, dose response (AID 624104)", "conditions": "not given", "procedure,_shortened": "as §1", "units": {"AC35": "µM"}}
{"smiles": "CCCCC(C#N)c1ccc(F)cn1", "note": "(configuration not stated)", "AC35": 18.7}
{"smiles": "N#Cc1cccc(C(C#N)c2ccc(F)cc2)n1", "note": "(configuration not stated)", "AC35": 8.88}
{"smiles": "COCCOCCC(C#N)c1ccc(F)cc1", "note": "(configuration not stated)", "AC35": 5.24}
{"smiles": "COCCC(C#N)c1ccc(Cl)cc1", "note": "(configuration not stated)", "AC35": 40.2}
{"smiles": "N#CC1c2ccc(Cl)cc2CCc2cccnc21", "note": "(configuration not stated)", "AC35": 32.8}
{"smiles": "N#CC(c1ccc(Cl)cc1)c1ncccc1Cl", "note": "(configuration not stated)", "AC35": 0.923}
{"smiles": "CCCCC(c1ccc(Cl)cc1)c1nn[nH]n1", "note": "(configuration not stated)", "AC35": 25.2}
{"smiles": "N#CC(c1cccc(Cl)n1)c1ccc(Cl)cc1F", "note": "(configuration not stated)", "AC35": 1.52}
{"smiles": "CCCCC(C#N)c1ccc(Cl)cn1", "note": "(configuration not stated)", "AC35": 42.3}
{"smiles": "N#CC(c1ccc(Cl)cc1)c1cccc(C(F)(F)F)n1", "note": "(configuration not stated)", "AC35": 1.45}
{"smiles": "N#CC(c1cccc(C(F)(F)F)n1)c1ccc(Cl)cc1F", "note": "(configuration not stated)", "AC35": 2.45}
{"smiles": "N#CC(c1ccc(Cl)cc1)c1ccccn1", "note": "(configuration not stated)", "AC35": 5.72}
{"smiles": "N#CC(c1ccc(F)cc1)c1cccc(Cl)n1", "note": "(configuration not stated)", "AC35": 2.09}
{"smiles": "N#CC(c1ccc(Cl)cc1)c1cccc(Cl)n1", "note": "(configuration not stated)", "AC35": 1.97}
{"smiles": "N#CC(c1ccc(F)cc1)c1cccc(C(F)(F)F)n1", "note": "(configuration not stated)", "AC35": 0.839}
{"smiles": "CCCCC(C#N)c1ccc(F)cc1", "note": "(configuration not stated)", "AC35": 33.5}
{"smiles": "COCCC(C#N)c1ccc(F)cc1", "note": "(configuration not stated)", "AC35": 28.3}
{"smiles": "CN(C)CCCC(C#N)c1ccc(F)cc1", "note": "(configuration not stated)", "AC35": 6.4}
